# Assay outcomes: PubChem BioAssay, The Scripps Research Institute Molecular Screening Center
# This is a sample that favours compounds with a hit; in the whole collection about 2.2% have one here.
# TCR CD3 inh: human TCR-CD3 binding inhibition; TAMRA-labeled TCR probe fluorescence, biochemical; inhibition, % at 9.4 µM; 360,000 compounds, 0.37% hits; AID 651800;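 further: recombinant mutant TCR 2C K166C tagged with TAMRA read by polarization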
# HTRA1 inh: inhibitors of human serine peptidase HTRA1. AID 504803. 340,000 compounds, 0.5% hits. Q92743. recombinant HTRA1, FP-rhodamine activity-based probe, fluorescence polarization. inhibition, % at 5.96 µM; in the data active means inhibition above about 36%
# mABHD4 FP: inhibitors of mouse ABHD4 | inhibition, % at 8.92 µM | AID 720543 | purified mABHD4, FP-Rh probe fluorescence polarization | 370,000 compounds, 0.54% hits | Q8VD66;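 active means inhibition exceeding the mean over every tested compound plus 3 SD, cut at about 30% in these data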
# Target sequence (Q8VD66 whole entry, looked up): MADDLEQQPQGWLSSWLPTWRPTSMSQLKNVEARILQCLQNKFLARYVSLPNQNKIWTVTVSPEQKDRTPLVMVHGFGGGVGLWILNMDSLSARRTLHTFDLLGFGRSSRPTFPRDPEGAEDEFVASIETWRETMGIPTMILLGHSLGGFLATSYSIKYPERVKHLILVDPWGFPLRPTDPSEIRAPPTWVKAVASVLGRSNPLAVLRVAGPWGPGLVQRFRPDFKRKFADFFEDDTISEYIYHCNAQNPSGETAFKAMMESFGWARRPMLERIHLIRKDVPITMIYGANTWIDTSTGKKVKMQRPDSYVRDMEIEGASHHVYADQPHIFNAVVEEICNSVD
#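 Assay system: Wild-type mouse ABHD4 protein | Medium: HEPES pH 7.0 buffer, 150 mM NaCl, 0.01% Pluronic F-127 | Incubation: Enzyme–compound pre-incubation 45 min, then probe 60 min, both 25 °C | Technique: Fluorescence polarization with parallel and perpendicular emission, 525/598 nm | Evaluation: % inhibition of FP-Rh probe binding versus controls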
# LEDGF integ inh: blocks HIV-1 LEDGF/p75-dependent DNA integration; TR-FRET IN-LEDGF/p75 DNA integration, Eu/Cy5; inhibition, % at 3.7 µM; 370,000 compounds, 0.64% hits; AID 743269;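 active means inhibition above the screen-wide mean plus 3 SD, cut at about 13% in these data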;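 further: signal is the Cy5 over europium emission ratio at 671 and 618 nm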
# SIAE inh: inhibitors of human sialic acid acetylesterase SIAE; Q9HAT2; 370,000 compounds, 0.69% hits; inhibition, % at 9.66 µM; SIAE FP-Rh probe binding, fluorescence polarization;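 active means inhibition above a cutoff: mean of compounds within the control limits plus 3 SD of those, cut at about 17% in these data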
# TDP2 absorb: TDP2 (human) inhibition, absorbance primary screen; recombinant TDP2, T5PNP hydrolysis, p-nitrophenol absorbance 415 nm; inhibition, % at 12.8 µM; 370,000 compounds, 0.34% hits; AID 720702;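 active means inhibition above the mean of all tested compounds plus 3 SD, set per campaign, cut at about 25% in these data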
# Target sequence (O95551 whole entry, looked up): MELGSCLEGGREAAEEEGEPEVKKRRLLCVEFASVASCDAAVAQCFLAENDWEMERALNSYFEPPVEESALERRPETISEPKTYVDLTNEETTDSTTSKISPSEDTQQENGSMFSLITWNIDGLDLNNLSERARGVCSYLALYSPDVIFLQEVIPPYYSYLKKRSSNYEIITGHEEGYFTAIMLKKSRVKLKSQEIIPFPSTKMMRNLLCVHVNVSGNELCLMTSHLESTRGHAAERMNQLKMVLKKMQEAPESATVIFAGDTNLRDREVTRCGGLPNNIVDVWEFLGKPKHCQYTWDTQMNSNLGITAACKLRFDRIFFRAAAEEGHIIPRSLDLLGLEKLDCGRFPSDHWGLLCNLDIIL
#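 Read-out basis: percent inhibition. System: recombinant human TDP2. Buffer or medium: Mg2+-containing Tris-HCl buffer, pH 7.5. Repeats: single replicate. Timing: reaction 2 h, 37 °C. Benchmarks: high control without enzyme, low control DMSO plus TDP2. Probe or stimulus: 5 mM T5PNP. Doses: 12.8 µM only. Measured by: epi absorbance of p-nitrophenol freed from T5PNP by hydrolysis.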
# HTRA1 inh conf: confirmation of human HTRA1 inhibitors | shares compounds with HTRA1 inh | recombinant HTRA1, FP-rhodamine activity-based probe, fluorescence polarization | inhibition, % at 5.96 µM | 1,600 compounds, 66% hits;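 active means mean inhibition over three repeats above a set limit taken from the earlier primary screen, cut at about 37% in these data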;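 further: inhibitors block probe binding so polarization drops and inhibition rises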
# BSA TAMRA ctr: BSA probe counter-screen for TCR-CD3 inhibitors | shares compounds with TCR CD3 inh | TAMRA-labeled BSA probe fluorescence counterscreen | inhibition, % at 9.4 µM | 1,200 compounds, 10% hits | AID 652035; in the data active means inhibition above about 23%
# TCR-CD3 inh conf: confirmation of human TCR-CD3 interaction inhibitors; shares compounds with TCR CD3 inh; TAMRA-labeled TCR probe fluorescence binding assay; inhibition, % at 9.4 µM; 1,200 compounds, 48% hits; AID 652036
# mABHD4 conf: ABHD4 (mouse) inhibition, FP confirmation; shares compounds with mABHD4 FP; purified mABHD4, FP-Rh probe fluorescence polarization; inhibition, % at 8.92 µM; 1,800 compounds, 55% hits; AID 720658;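 active means mean inhibition across replicates above the hit cutoff set in the primary screen, cut at about 30% in these data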
# TDP2 inh conf: confirmation of human TDP2 inhibitors; 1,100 compounds, 22% hits; recombinant human TDP2, absorbance read-out; AID 743263; inhibition, % at 12.8 µM; shares compounds with TDP2 absorb; in the data active means inhibition above about 25%
# IN multimer act: counter-screen for LEDGF/p75 integration inhibitors: HIV-1 integrase multimerization activators; shares compounds with LEDGF integ inh; 2,000 compounds, 17% hits; AID 1053131; TR-FRET HIV-1 integrase multimerization, biochemical; activation, % at 7.7 µM; in the data active means activation above about 8.9%
# TRFRET interf: counter-screen for LEDGF/p75 integration inhibitors: TR-FRET optical interference; shares compounds with LEDGF integ inh; TR-FRET optical interference counterscreen, HIV-1 IN multimerization; inhibition, % at 7.7 µM; 2,000 tested, under 10 active;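 active means inhibition above the mean over all tested compounds plus 3 SD, which no compound reached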
# LEDGF integ conf: LEDGF/p75-dependent HIV-1 integration inhibition, confirmation | shares compounds with LEDGF integ inh | 2,000 compounds, 36% hits | AID 1053136 | inhibition, % at 3.7 µM | TR-FRET LEDGF/p75-dependent HIV-1 integration, biochemical; in the data active means inhibition above about 14%
# SIAE confirm: human SIAE inhibition, confirmation. SIAE FP-Rh activity-based probe, fluorescence polarization. 2,300 compounds, 13% hits. inhibition, % at 9.66 µM. AID 1117263. shares compounds with SIAE inh;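 active means mean inhibition of the replicates above the hit cutoff set in the primary screen, cut at about 17% in these data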;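 further: inhibitors lower polarization as more probe stays unbound to SIAE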
# Numbers stand for hits; i = inactive; nt = not tested or not shown. Unless noted, no stated cut-off is given here; in the data, active means inhibition above about 19%; inactive means the rest.
SMILES,TCR CD3 inh,HTRA1 inh,mABHD4 FP,LEDGF integ inh,SIAE inh,TDP2 absorb,HTRA1 inh conf,mABHD4 conf,SIAE confirm,others
CSc1nsc(/C=C/Nc2ccc(O)cc2C)c1C#N,27,74,59,i,43,i,i,i,21,BSA TAMRA ctr=i;TCR-CD3 inh conf=i
CCOC(=O)C1Nc2ccc(Br)cc2C2C=CCC12 (configuration not stated),i,65,53,i,20,i,i,52,i,
COc1ccc(-n2c(SCC(=O)NNC(=S)Nc3ccc(C)cc3)nnc2-c2ccccc2)cc1,nt,nt,i,i,i,i,nt,nt,nt,
CCc1nc2ccc(C(=O)Nc3ccc4c(c3)OCC(=O)N4)cn2c1N(C)C(=O)Cc1ccccc1,i,nt,i,i,i,i,nt,nt,nt,
Cc1ccc(-c2ccccc2NC(=O)CS(=O)CC(=O)Nc2ccc(C)c(Cl)c2)o1 (configuration not stated),85,39,36,i,45,i,i,i,i,BSA TAMRA ctr=i;TCR-CD3 inh conf=i
CC(=O)NC(c1ccc(Cl)cc1)c1ccc2cccnc2c1O (configuration not stated),i,46,i,i,17,i,79,nt,i,
CC1=C(C(=O)Nc2ccccc2)C(c2ccco2)NC(=O)N1 (configuration not stated),i,i,i,i,i,i,nt,nt,nt,
COc1ccc2c3c(cccc13)C(=O)CC2,57,141,87,i,73,i,i,i,i,BSA TAMRA ctr=i;TCR-CD3 inh conf=i
Cc1ccccc1NCC(=O)N/N=C/c1ccc[nH]1,nt,nt,i,i,i,i,nt,nt,nt,
Cc1ccc(F)c(S(=O)(=O)NC(=O)C2(C)CCN2C(=O)Cc2ccccc2Cl)c1 (configuration not stated),i,nt,i,i,i,i,nt,nt,nt,
CC(=O)Nc1ccc(S(=O)(=O)NCCN2CCNC2=O)cc1Cl,i,i,i,i,i,i,nt,nt,nt,
O=C(O)CCCNc1cc(N2CCN(C(=O)c3ccco3)CC2)c2noc3c2c1C(=O)c1ccccc1-3,79,52,66,i,62,30,47,43,33,TDP2 inh conf=27
CCn1cc(C(=O)N(C)Cc2ccc(OC(F)F)cc2)c(=O)c2ccc(C)nc21,i,i,i,i,i,i,nt,nt,nt,
O=c1ccc2ccccc2c2ccccc12,i,nt,i,i,i,i,nt,nt,nt,
CN(C(=S)Nc1ccc(Oc2ccccc2)cc1)c1ccc(O)cc1,i,45,35,i,21,i,i,i,i,
O=C1c2ccccc2C2=Nc3ccccc3SC(c3ccc(Cl)cc3)C12 (configuration not stated),i,i,i,i,i,i,nt,nt,nt,
Cc1nc(C/C(=N\N)c2ccc(O)cc2O)cs1,i,i,i,i,i,i,nt,nt,nt,
CCN(CC)S(=O)(=O)c1ccc(N2CCOCC2)c(NC(=O)c2cccc3ccccc23)c1,i,i,i,i,i,i,nt,nt,nt,
COc1cccc2c1C(=O)c1c(O)c3c(c(O)c1C2=O)CC(O)(C(C)=O)CC3OC1CC(O)C(O)C(C)O1 (configuration not stated),133.6,73.0,78.8,i,68.2,i,73.6,nt,55.3,BSA TAMRA ctr=179.7;TCR-CD3 inh conf=141.8
Cc1ccccc1CC(=O)N1CCN(C(=O)c2ccco2)CC1,i,i,i,i,i,i,nt,nt,nt,
O=C(CSc1ccccc1)N1CCN(S(=O)(=O)c2ccccc2)CC1,i,i,i,i,i,i,nt,nt,nt,
CCCn1nc([N+](=O)[O-])c(C(C#N)c2nc3ccccc3o2)c(Cl)c1=O (configuration not stated),i,69,80,i,22,i,83,95,i,
COc1ccc(C(NC(C)=O)c2cc(Cl)c3cccnc3c2O)cc1 (configuration not stated),i,70.5,i,i,19.1,i,79.9,nt,19.5,
CCOc1ccccc1CNc1ccc(O)cc1,20.5,61.2,57.0,25.3,33.6,25.8,i,nt,i,BSA TAMRA ctr=i;TCR-CD3 inh conf=i
CCS(=O)(=O)N1Cc2cc(C(=O)N(C)C)nc(-c3cccc(-c4ccc(F)cc4)c3)c2[C@@H]1CCO,i,nt,i,i,i,i,nt,nt,nt,
SMILES,TCR CD3 inh,HTRA1 inh,mABHD4 FP,LEDGF integ inh,SIAE inh,TDP2 absorb,HTRA1 inh conf,mABHD4 conf,SIAE confirm,others
O=Nc1c(O)c2ccccc2c2ccccc12,i,62,51,i,30,i,78,58,24,
CC(=O)NC(c1ccc(N(C)C)cc1)c1cc(Cl)c2cccnc2c1O (configuration not stated),i,65.0,29.7,i,23.2,i,82.0,32.7,24.1,
CCN(CC(=O)NCc1cccs1)C(=O)c1ccc(NS(=O)(=O)c2ccc(C(C)=O)cc2)cc1,i,i,i,i,i,i,nt,nt,nt,
CCOC(=O)c1sc(N=NC2=C(O)CCCC2=O)c(C(=O)OCC)c1C,i,48,52,i,22,i,38,34,i,
C[N+]1=C(N)NC2=C3CCCCC3n3c(=O)n(-c4ccccc4)c(=O)n3C2C1 (configuration not stated),nt,nt,i,i,i,i,nt,nt,nt,
CCC(=O)Nc1ccc(NCc2cccs2)cc1,i,i,i,i,i,i,nt,nt,nt,
CCCC(=Nc1ccc(N)cc1)C1=C(O)C(C(=O)OC)C(C)(C)CC1=O (configuration not stated),67,61,79,54,35,53,59,i,i,BSA TAMRA ctr=i;TCR-CD3 inh conf=i;TDP2 inh conf=i;IN multimer act=21;TRFRET interf=i;LEDGF integ conf=i
COc1ccc(C(CCOC(=O)Oc2ccccc2)c2cc(OC)cc(OC)c2)cc1 (configuration not stated),nt,nt,i,i,i,i,nt,nt,nt,
CCOC(=O)Cc1nc(N2CCN(CCO)CC2)c2c(C)c(C(=O)OCC)sc2n1,nt,nt,i,i,i,i,nt,nt,nt,
